Assay results published in paper PMC4750707 (Antimicrobial Agents and Chemotherapy, 2016).
In brackets after ≈: the same amount, converted by molar mass.

Tests used:
E. coli PBP5/6 = assay: PBP competition assay with Bocillin FL; type: binding, Escherichia coli; settings: E. coli K-12 membranes; Bocillin FL 100 μM
Summary of the method: (§1)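 E. coli K-12 or P. aeruginosa 1771 grown in BHI at 35°C to A600 ~1.5. Cells in 50 mM phosphate pH 7.0 were French-pressed; membranes pelleted at 150,000 × g. Membranes (10–20 μg protein) were pre-incubated with test compound 10 min at 30°C, then Bocillin FL (100 μM final) 20 min. SDS-PAGE, fluorescence scan. IC50 in μg/ml from ≥8 concentrations versus no-drug control.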

S. aureus PBP3 = S. aureus PBP3 (Staphylococcus aureus, UniProt Q9XDB3); assay: PBP competition assay with Bocillin FL; type: binding
Summary of the method: (§2)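 S. aureus ATCC 29213 membranes were prepared in KPN buffer pH 7.5. Lysis used lysostaphin 400 μg/ml for 1 h at 37°C plus protease inhibitors, DNase and RNase, then French press. Membranes (10–20 μg protein) received test compound for 10 min at 30°C, then Bocillin FL 100 μM final for 20 min. SDS-PAGE band volumes; IC50 from three assays of six concentrations versus no-drug control.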

P. aeruginosa = assay: Broth microdilution MIC; type: cell-based; settings: Pseudomonas aeruginosa
Summary of the method: (§3)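 MICs by CLSI broth microdilution in cation-adjusted Mueller-Hinton broth. Strains grown in BHI broth at 35°C: E. coli K-12, P. aeruginosa 1771 and S. aureus ATCC 29213. H. influenzae Rd grown in BHI with Haemophilus test medium supplement (hemin and β-NAD, 15 μg/ml each).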

E. coli PBP3 = target: T1, E. coli PBP3 (Escherichia coli, UniProt P0AD68); assay: PBP competition assay with Bocillin FL; type: binding
T1 sequence (P0AD68 1-588): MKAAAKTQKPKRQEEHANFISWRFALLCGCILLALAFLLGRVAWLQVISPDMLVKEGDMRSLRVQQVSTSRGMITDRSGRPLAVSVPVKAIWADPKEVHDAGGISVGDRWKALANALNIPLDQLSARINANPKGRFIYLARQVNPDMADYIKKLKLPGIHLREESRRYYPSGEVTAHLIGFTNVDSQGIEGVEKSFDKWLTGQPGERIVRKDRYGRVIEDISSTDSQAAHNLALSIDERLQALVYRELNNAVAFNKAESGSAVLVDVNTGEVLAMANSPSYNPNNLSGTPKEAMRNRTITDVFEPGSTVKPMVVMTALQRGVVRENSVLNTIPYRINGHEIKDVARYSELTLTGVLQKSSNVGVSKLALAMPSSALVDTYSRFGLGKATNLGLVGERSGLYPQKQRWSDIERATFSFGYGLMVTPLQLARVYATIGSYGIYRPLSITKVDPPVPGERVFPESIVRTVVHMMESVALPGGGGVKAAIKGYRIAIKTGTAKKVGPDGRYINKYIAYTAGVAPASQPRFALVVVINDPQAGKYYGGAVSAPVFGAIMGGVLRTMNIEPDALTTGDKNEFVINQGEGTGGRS
Summary of the method: as §1

S. aureus = assay: Broth microdilution MIC; type: cell-based; settings: Staphylococcus aureus, ATCC29213
Summary of the method: as §3

E. coli PBP4 = E. coli PBP4 (Escherichia coli, UniProt P24228); assay: PBP competition assay with Bocillin FL; type: binding
Summary of the method: as §1

E. coli PBP1b = target: T2, E. coli PBP1b (Escherichia coli, UniProt P02919); assay: PBP competition assay with Bocillin FL; type: binding
T2 sequence (P02919 1-844): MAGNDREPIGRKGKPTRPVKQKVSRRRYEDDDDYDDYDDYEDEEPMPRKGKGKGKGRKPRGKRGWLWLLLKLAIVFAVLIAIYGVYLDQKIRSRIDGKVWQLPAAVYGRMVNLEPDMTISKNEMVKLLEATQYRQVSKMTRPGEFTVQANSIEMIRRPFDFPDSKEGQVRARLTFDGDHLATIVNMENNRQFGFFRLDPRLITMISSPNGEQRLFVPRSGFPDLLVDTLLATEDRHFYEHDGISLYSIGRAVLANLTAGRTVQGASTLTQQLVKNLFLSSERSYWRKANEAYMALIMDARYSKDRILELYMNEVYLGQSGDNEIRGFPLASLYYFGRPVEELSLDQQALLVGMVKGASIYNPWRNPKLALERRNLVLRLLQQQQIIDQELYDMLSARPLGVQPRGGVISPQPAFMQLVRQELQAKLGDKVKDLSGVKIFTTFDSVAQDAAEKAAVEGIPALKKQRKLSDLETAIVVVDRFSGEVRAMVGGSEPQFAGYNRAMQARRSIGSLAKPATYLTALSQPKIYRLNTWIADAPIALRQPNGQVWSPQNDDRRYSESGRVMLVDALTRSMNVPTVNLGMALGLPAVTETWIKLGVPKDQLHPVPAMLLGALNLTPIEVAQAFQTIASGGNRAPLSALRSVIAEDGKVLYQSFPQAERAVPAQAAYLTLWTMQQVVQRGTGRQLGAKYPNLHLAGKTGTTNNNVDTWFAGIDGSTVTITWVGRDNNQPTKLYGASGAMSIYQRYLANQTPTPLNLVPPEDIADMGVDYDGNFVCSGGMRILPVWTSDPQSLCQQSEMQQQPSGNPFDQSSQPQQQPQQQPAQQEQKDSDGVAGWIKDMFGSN
Summary of the method: as §1

E. coli = assay: Broth microdilution MIC; type: cell-based; settings: Escherichia coli
Summary of the method: as §3

P. aeruginosa PBP3 = P. aeruginosa PBP3 (Pseudomonas aeruginosa, UniProt G3XD46); assay: PBP competition assay with Bocillin FL; type: binding
S. aureus PBP4 = target: T3, S. aureus PBP4 (Staphylococcus aureus, UniProt P72355); assay: PBP competition assay with Bocillin FL; type: binding
T3 sequence (P72355 25-431): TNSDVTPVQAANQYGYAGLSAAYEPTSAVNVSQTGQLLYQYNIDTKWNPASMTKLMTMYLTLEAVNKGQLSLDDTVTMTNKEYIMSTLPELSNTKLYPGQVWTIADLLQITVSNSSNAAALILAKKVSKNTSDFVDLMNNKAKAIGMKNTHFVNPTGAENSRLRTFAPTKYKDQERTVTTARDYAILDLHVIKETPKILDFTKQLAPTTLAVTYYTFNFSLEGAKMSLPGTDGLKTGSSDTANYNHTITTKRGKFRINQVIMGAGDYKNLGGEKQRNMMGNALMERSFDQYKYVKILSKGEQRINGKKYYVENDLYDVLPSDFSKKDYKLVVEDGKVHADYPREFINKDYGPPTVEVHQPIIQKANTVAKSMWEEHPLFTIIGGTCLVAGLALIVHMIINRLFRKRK

S. aureus PBP2 = S. aureus PBP2 (Staphylococcus aureus, UniProt Q9R744); assay: PBP competition assay with Bocillin FL; type: binding
Summary of the method: as §2

Relative binding (IC50) for PBP 5/6 (E. coli PBP5/6) [mg/L] | IC50 (S. aureus PBP3) [µM] | MIC (P. aeruginosa) [mg/L] | IC50 (E. coli PBP3) [µM] | MIC (S. aureus) [mg/L] | IC50 (E. coli PBP4) [µM] | IC50 (E. coli PBP1b) [µM] | MIC (E. coli) [mg/L] | IC50 (P. aeruginosa PBP3) [µM] | IC50 (S. aureus PBP4) [µM] | IC50 (S. aureus PBP2) [µM] | Binding to S. aureus PBP4 revealed by reduction of Bocillin FL labeling (S. aureus PBP4; S. aureus membranes, in presence of avibactam fixed at 4 μg/ml) | Structure (SMILES)
>13 | 588 | > 128 | > 49 | 256 (≈ 965 µM) | > 49 | > 49 | 8 (≈ 30.2 µM) | 6.79 | > 965 | 192 | – | NC(=O)[C@@H]1CC[C@@H]2CN1C(=O)N2OS(=O)(=O)O [AVI, avibactam]
– | – | – | > 39.9 | – | > 39.9 | > 39.9 | 0.06 to 0.1 (≈ 0.184 to 0.307 µM) | – | – | – | – | CC1(C)S[C@@H]2[C@H](/N=C/N3CCCCCC3)C(=O)N2[C@H]1C(=O)O [MEC, amdinocillin]
>25 | > 14.6 | 4 (≈ 7.32 µM) | 0.366 | 16 (≈ 29.3 µM) | > 45.7 | 14.6 | 0.5 (≈ 0.915 µM) | 0.0732 | > 14.6 | 1.28 | affinity for PBP4 was much lower | CC(C)(O/N=C(\C(=O)N[C@@H]1C(=O)N2C(C(=O)[O-])=C(C[n+]3ccccc3)CS[C@H]12)c1csc(N)n1)C(=O)O [CAZ, ceftazidime]
